Sampled rows, rich in hits. Any-hit rate of the full collection: about 2.6%.
SENP6 inh: SENP6 protease inhibitors, primary screen, biochemical, luminescence, uHTS; Recombinant SENP6 catalytic domain, aminoluciferin luminescence; inhibition, % at 10 µM; AID 2599, 2010; 330,000 compounds, 1.8% hits;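 active means inhibition above about 50% at the single tested dose, limit read from the data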;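 further: plate controls were DMSO wells with enzyme for no effect and DMSO wells lacking enzyme for full effect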
Target sequence (Q9GZR1 628-1112 limits assumed): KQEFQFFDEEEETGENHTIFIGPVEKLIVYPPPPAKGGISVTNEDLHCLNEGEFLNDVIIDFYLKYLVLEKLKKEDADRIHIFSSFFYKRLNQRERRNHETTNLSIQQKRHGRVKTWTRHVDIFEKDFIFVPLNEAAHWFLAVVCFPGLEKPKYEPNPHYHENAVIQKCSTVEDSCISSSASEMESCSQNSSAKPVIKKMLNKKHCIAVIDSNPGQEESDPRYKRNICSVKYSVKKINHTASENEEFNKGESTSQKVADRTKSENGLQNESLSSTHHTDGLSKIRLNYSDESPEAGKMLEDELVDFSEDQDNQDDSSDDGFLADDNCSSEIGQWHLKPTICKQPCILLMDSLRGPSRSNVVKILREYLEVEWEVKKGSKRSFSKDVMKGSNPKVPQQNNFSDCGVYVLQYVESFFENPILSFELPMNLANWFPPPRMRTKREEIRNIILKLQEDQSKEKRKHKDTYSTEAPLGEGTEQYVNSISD
SENP8 block-1: SENP8 protease inhibitors, primary screen, biochemical, luminescence; inhibition, % at 10 µM; AID 2540, 2010; 330,000 compounds, 1.2% hits; Sentrin-specific protease 8 (Homo sapiens), Q96LD8; purified SENP8, Z-RLRGG-aminoluciferin cleavage; in the data active means inhibition above about 50%
Platelet DG rel: inhibitors of platelet dense granule secretion, primary screen, cell-based, MLPCN, human platelets; human platelet-rich plasma, SFLLRN dense granule ATP release, luminescence; inhibition, %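 (compounds screened at 7.5 µM in platelet-rich plasma)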; 300,000 compounds, 0.22% hits; AID 1663, 2009;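 active means mean replicate score, as percent of positive control, at or above 50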
SENP8 block-2: human SENP8 protease inhibitors, primary screen, biochemical, fluorescence, Nedd8 protein substrate, uHTS; recombinant SENP8; inhibition, % at 20 µM; Sentrin-specific protease 8 (Homo sapiens), Q96LD8; 360,000 compounds, 0.64% hits; in the data active means inhibition mostly above about 40%, no sharp cut-off; inactive means mostly below about 27%
SENP7 inh: SENP7 protease inhibitors, primary screen, biochemical, luminescence, uHTS | recombinant SENP7, Z-RLRGG-aminoluciferin luminescence, 40 min | Sentrin-specific protease 7 (Homo sapiens), Q9BQF6 | AID 434973, 2010 | 330,000 compounds, 1.5% hits | inhibition, % at 5 µM;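 active means inhibition above about 50% at the single test dose, limit read from the data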;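 further: plate controls were DMSO with enzyme for no effect and no enzyme buffer wells for full effect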
SENP1 FRET inh: human SENP1 catalytic domain inhibitors, primary screen, biochemical, FRET, uHTS. recombinant SENP1 catalytic domain, CyPet-SUMO1-YPet FRET cleavage. 360,000 compounds, 0.21% hits. AID 624204, 2012. inhibition, % at 10 µM;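 active means inhibition at least 30% at 10 µM, raw YFP signal under a set limit, fluorescence ratio 0.5 to 1.5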;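 further: 0% = enzyme with DMSO and 100% = no enzyme wells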
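system = hSENP1 catalytic domain, recombinant | reagent = SFCypet-SUMO1-SFYpet substrate at 25 nM | doses = one dose per compound, 10 µM, 0.5% DMSO | incubation = enzyme reaction for 50 min at room temperature, dark | measured by = FRET, CFP and YFP emission | controls = no-enzyme low, enzyme-DMSO high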
SENP8 confirm: SENP8 protease inhibitors, retest, confirmation, biochemical, luminescence, single concentration; inhibition, % at 12.5 µM; 6,200 compounds, 40% hits; shares compounds with SENP7 inh; Recombinant SENP8, Z-RLRGG-aminoluciferin luminescence, 60 min;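 active means mean inhibition across replicates above about 50%, limit read from the data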
SENP6 conf: SENP6 protease inhibitors, confirmation, biochemical, luminescence, single concentration; shares compounds with SENP7 inh; recombinant SENP6, Z-RLRGG-aminoluciferin luminescence; inhibition, % at 12.5 µM; 6,200 compounds, 58% hits; AID 488915, 2010
SENP7 confirm: SENP7 protease inhibitors, retest, confirmation, biochemical, luminescence, single concentration. shares compounds with SENP7 inh. recombinant SENP7, Z-RLRGG-aminoluciferin luminescence, 40 min. inhibition, % at 12.5 µM. 6,200 compounds, 69% hits. AID 488917, 2010
Casp3 SENP sel: caspase-3 protease inhibitors, confirmation, selectivity assay for SENP inhibitor project, biochemical, single concentration | inhibition, % at 12.5 µM | purified caspase-3, Z-DEVD-aminoluciferin luminescence, 60 min | AID 488918, 2010 | 6,200 compounds, 60% hits | shares compounds with SENP7 inh;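 active means mean inhibition above about 50%, limit read from the data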;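 further: plate controls were enzyme with DMSO for no effect and wells without caspase-3 for full effect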
Luc interf: counter-screen for SENP inhibitors: luminescence interference; shares compounds with SENP7 inh; Pre-incubated SENP8/Z-RLRGG-aminoluciferin, luciferase luminescence interference; inhibition, % at 12.5 µM; 6,200 compounds, 39% hits;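 active means mean inhibition above about 50% when retested at one dose, limit read from the data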;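 further: plate controls were DMSO wells with completed reaction for no effect and substrate without enzyme for full effect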
Active calls of the source: *.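 How the source made its calls, unless noted: active means mean inhibition above about 50% in the one-dose retest (limit read from the data); inactive means the rest.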

`CCNC(=O)O/N=C(\C)c1sc(-c2ccc(Cl)cc2)nc1C` gave SENP6 inh 92*, SENP8 block-1 89*, Platelet DG rel 22, SENP8 block-2 -3, SENP7 inh 91*, SENP1 FRET inh 1, SENP8 confirm 79*, SENP6 conf 79*, SENP7 confirm 95*, Casp3 SENP sel 82* and Luc interf 66*.
For CCCS(=O)(=O)NC(=O)C1(C)CCN1C(=O)Cc1ccc(Cl)cc1Cl (centres undefined) the results were SENP8 block-2 32 and SENP1 FRET inh 3.
For CCc1nc(N2CCOCC2)c(C#N)c2c1COC(C)(C)C2 the results were SENP6 inh -9, SENP8 block-1 0, Platelet DG rel -12, SENP8 block-2 -473, SENP7 inh -2 and SENP1 FRET inh -2.
Screening COc1ccc(NC(=O)OC(C)C)cc1 returned SENP6 inh 55*, SENP8 block-1 30, Platelet DG rel 37, SENP8 block-2 32, SENP7 inh 25, SENP1 FRET inh 3, SENP8 confirm 24, SENP6 conf 34, SENP7 confirm 71*, Casp3 SENP sel 75* and Luc interf 35.
Screening Cc1nc(-c2cccc(Br)c2)ccc1C(=O)O returned SENP6 inh -7, SENP8 block-1 33, Platelet DG rel 9, SENP8 block-2 13, SENP7 inh 58*, SENP1 FRET inh 1, SENP8 confirm 55*, SENP6 conf 51*, SENP7 confirm 81*, Casp3 SENP sel 88* and Luc interf 65*.
For COc1ccc(C(=O)Nc2cccc(NC(C)=O)c2)cc1 the results were SENP8 block-2 2 and SENP1 FRET inh 2.
CSCCC(NC(=O)c1ccco1)C(=O)N1CCN(Cc2ccccc2)CC1 (centres undefined) was read as SENP6 inh -22, SENP8 block-1 -5, Platelet DG rel 14, SENP8 block-2 8, SENP7 inh 9 and SENP1 FRET inh 0.
Cc1oc2ccc(OCc3ccccc3Cl)cc2c1C(=O)O was read as SENP6 inh 62*, SENP8 block-1 37, Platelet DG rel 8, SENP8 block-2 20, SENP7 inh 0, SENP1 FRET inh -3, SENP8 confirm 35, SENP6 conf 40, SENP7 confirm 51*, Casp3 SENP sel 55* and Luc interf 22.
`Cc1nnc(SCC(=O)Nc2ccc(O)cc2)c2ccccc12` gave SENP6 inh 14, SENP8 block-1 -5, Platelet DG rel -4, SENP8 block-2 22, SENP7 inh 13 and SENP1 FRET inh 2.
`CC1=NN(C(N)=S)C(=O)C1N=Nc1ccccc1C` (centres undefined) gave SENP6 inh -2, SENP8 block-1 75*, Platelet DG rel 0, SENP8 block-2 35, SENP7 inh 48, SENP1 FRET inh 3, SENP8 confirm 31, SENP6 conf 41, SENP7 confirm 58*, Casp3 SENP sel 70* and Luc interf 23.
For CCc1ccc2nc3sc(C(=O)O)cc3cc2c1 the results were SENP6 inh 50*, SENP8 block-1 37, Platelet DG rel 1, SENP8 block-2 -33, SENP7 inh 4, SENP1 FRET inh -1, SENP8 confirm 58*, SENP6 conf 53*, SENP7 confirm 82*, Casp3 SENP sel 76* and Luc interf 67*.
For N#CC1=C(N)SC(N)=C(C#N)C1c1ccnc2ccccc12 the results were SENP6 inh 1, SENP8 block-1 -9, Platelet DG rel 7, SENP8 block-2 -306, SENP7 inh -2 and SENP1 FRET inh -18.
CCOC(=O)c1cc2ccc(OC(=O)c3ccco3)cc2oc1=O was read as SENP6 inh 56*, SENP8 block-1 36, Platelet DG rel 22, SENP8 block-2 -308, SENP7 inh 63*, SENP1 FRET inh -20, SENP8 confirm 55*, SENP6 conf 61*, SENP7 confirm 87*, Casp3 SENP sel 89* and Luc interf 56*.
`N/C(=N\OC(=O)c1cccs1)c1ccc(Cl)cc1` gave SENP6 inh 61*, SENP8 block-1 51*, Platelet DG rel -8, SENP8 block-2 18, SENP7 inh 68*, SENP1 FRET inh 2, SENP8 confirm 5, SENP6 conf 6, SENP7 confirm 11, Casp3 SENP sel 7 and Luc interf 11.
Screening c1ccc(CCNc2nc(-c3ccccn3)cs2)cc1 returned SENP6 inh 52*, SENP8 block-1 29, Platelet DG rel -4, SENP8 block-2 -6, SENP7 inh 43, SENP1 FRET inh 3, SENP8 confirm 2, SENP6 conf -2, SENP7 confirm -2, Casp3 SENP sel 4 and Luc interf 12.
Cc1cc(NC(=O)c2cccc(F)c2)ncc1NC(=O)c1ccco1 was read as SENP6 inh 94*, SENP8 block-1 82*, Platelet DG rel inconclusive, SENP8 block-2 19, SENP7 inh 93*, SENP1 FRET inh 0, SENP8 confirm 87*, SENP6 conf 87*, SENP7 confirm 99*, Casp3 SENP sel 95* and Luc interf 88*.
O=C(CCN1C(=O)/C(=C\c2ccccc2F)SC1=S)Nc1ccc(C(=O)O)c(O)c1 was read as SENP6 inh 66*, SENP8 block-1 64*, Platelet DG rel -3, SENP8 block-2 10, SENP7 inh 12, SENP1 FRET inh 3, SENP8 confirm 78*, SENP6 conf 73*, SENP7 confirm 67*, Casp3 SENP sel 12 and Luc interf 52*.

Source: PubChem
